Laboratory results as given in PMC6468299 (Nucleic Acids Research, 2019).

Molecular target: T1, Pol-γ (exo- mutant) (Homo sapiens, UniProt P54098, D198A/E200A)
T1 sequence (P54098 26-1239 D198A/E200A limits assumed): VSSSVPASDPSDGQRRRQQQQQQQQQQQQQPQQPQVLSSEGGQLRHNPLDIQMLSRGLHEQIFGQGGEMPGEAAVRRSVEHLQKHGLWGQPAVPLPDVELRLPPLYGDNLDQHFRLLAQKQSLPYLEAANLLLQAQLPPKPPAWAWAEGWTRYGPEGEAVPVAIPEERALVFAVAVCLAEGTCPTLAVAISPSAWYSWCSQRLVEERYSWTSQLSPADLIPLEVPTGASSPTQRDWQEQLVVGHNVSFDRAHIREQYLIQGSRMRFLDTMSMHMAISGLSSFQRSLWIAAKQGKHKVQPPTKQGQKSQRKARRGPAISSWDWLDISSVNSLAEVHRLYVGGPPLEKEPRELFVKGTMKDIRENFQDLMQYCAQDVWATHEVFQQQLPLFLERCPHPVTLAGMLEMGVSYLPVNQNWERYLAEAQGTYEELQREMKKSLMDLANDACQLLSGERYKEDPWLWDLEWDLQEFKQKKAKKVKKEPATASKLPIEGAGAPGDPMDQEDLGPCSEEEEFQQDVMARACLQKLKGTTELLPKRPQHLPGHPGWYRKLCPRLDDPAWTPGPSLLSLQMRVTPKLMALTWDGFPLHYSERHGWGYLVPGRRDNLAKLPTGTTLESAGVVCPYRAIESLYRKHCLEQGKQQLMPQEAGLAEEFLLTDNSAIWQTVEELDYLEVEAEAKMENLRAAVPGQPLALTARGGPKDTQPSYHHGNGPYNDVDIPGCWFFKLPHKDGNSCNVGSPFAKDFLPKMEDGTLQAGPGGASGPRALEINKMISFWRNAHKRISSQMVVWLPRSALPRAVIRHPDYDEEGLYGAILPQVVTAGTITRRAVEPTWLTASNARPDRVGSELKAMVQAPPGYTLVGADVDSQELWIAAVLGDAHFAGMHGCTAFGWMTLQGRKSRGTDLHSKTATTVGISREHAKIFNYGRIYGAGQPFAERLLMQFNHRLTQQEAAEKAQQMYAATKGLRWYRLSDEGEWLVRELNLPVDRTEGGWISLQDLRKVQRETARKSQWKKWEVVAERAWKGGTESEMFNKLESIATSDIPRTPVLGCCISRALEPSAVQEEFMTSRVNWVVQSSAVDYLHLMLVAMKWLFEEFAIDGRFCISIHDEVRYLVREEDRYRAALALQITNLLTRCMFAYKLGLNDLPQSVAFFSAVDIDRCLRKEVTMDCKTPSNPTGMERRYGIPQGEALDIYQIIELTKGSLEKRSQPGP
Assay: Non-obligate chain termination assay
Format: biochemical
Settings: for chain elongation with analog in excess over dTTP: analog 1 μM at 10-fold (FIAU-TP also 100-fold) excess over dTTP; for chain elongation with analog substituted for dTTP: analog 1 μM, no dTTP; for effect on chain elongation in the presence of native dTTP: dTTP 1 μM, analog at 0.01, 0.1 or 1 μM, 37°C, 10 min
In short: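 A 23-mer DNA primer was 5′-end labelled with γ-³²P ATP and annealed to a 50-mer template. Extension required reading through nine consecutive template adenosines. Reactions used 10 units exonuclease-deficient human Pol-γ, with test analogue (0.01–1 μM) alone or with dTTP, plus native dATP/dCTP/dGTP, for 10 min at 37°C. Samples were stopped with loading dye, heated 100°C 5 min, run on 12% urea PAGE and phosphorimaged.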

SMILES: O=c1[nH]c(=O)n([C@@H]2O[C@H](COP(=O)(O)OP(=O)(O)OP(=O)(O)O)[C@@H](O)[C@@H]2F)cc1I [FIAU-TP, fialuridine triphosphate, reference compound]
- chain elongation with analog in excess over dTTP: continued to strongly impair elongation
- chain elongation with analog substituted for dTTP: restricted elongation products to 31 nucleotides in length
- effect on chain elongation in the presence of native dTTP: caused a reduction in full-length product and an increase in shorter products at the highest concentration

SMILES: O=c1ccn([C@@H]2O[C@H](COP(=O)(O)OP(=O)(O)OP(=O)(O)O)[C@@H](O)[C@H]2F)c(=O)[nH]1 [2′-F-UTP]
- chain elongation with analog in excess over dTTP: the presence of dTTP reduced the elongation defect
- chain elongation with analog substituted for dTTP: weak smear of elongated species with very little full-length product
- effect on chain elongation in the presence of native dTTP: essentially no impact on chain elongation
